Data: ChEMBL document CHEMBL1157595, “Synthesis and biological evaluation of botulinum neurotoxin a protease inhibitors” (J Med Chem, 2010)
Activity calls are given as the source filed them. No cut-off for these calls is given here.

Columns and labels:
[1] = target: T1, Botulinum neurotoxin type A (Clostridium botulinum, UniProt P0DPI0); test: Inhibition of Clostridium botulinum toxin BoNT/A light chain by FRET assay
Outline: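 Recombinant BoNT/A light chain was assayed by FRET substrate cleavage in 50 mM HEPES–0.05% Tween, pH 7.4. Reactions were stopped with acetic acid (0.5% final), and cleaved substrate fluorescence was read at 485 nm after excitation at 398 nm.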

Lethal factor = target: T2, Lethal factor (Bacillus anthracis, UniProt P15917); test: Inhibition of Bacillus anthracis anthrax lethal factor by FRET assay
T2 sequence (P15917 whole entry): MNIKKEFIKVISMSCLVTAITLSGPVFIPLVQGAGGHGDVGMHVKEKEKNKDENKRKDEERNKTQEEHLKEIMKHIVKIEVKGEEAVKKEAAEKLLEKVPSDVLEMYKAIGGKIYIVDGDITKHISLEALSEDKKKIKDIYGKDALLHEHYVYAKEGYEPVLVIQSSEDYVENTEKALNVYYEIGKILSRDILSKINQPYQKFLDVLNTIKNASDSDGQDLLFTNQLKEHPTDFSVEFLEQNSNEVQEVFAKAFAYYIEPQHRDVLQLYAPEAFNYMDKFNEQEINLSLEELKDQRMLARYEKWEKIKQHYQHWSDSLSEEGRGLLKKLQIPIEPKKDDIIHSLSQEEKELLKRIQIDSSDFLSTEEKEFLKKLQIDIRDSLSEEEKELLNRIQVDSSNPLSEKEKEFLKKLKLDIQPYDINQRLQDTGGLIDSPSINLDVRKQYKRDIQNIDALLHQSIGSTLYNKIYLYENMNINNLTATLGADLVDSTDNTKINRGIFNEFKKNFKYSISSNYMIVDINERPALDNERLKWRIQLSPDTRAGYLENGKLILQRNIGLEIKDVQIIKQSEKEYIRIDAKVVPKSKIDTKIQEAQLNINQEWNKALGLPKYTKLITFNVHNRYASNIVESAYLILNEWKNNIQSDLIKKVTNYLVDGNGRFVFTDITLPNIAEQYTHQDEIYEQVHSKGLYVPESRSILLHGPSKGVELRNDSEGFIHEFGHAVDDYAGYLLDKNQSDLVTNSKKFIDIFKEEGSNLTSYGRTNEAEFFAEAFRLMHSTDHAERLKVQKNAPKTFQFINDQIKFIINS

[2] = Selectivity ratio of IC50 for Bacillus anthracis anthrax lethal factor to IC50 for Clostridium botulinum toxin BoNT/A light chain
[3] = target: T1, Botulinum neurotoxin type A; test: Inhibition of Clostridium botulinum toxin BoNT/A light chain by HPLC-based assay
Outline: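 Secondary HPLC-based cleavage assay with recombinant BoNT/A light chain, used to confirm FRET data. Values are the average of two experiments with variation under 10%.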

[4] = target: Botulinum neurotoxin type A (Clostridium botulinum) (UniProt P0DPI0); conditions: 20 uM
[5] = target: T3, Botulinum neurotoxin type B (Clostridium botulinum) (UniProt P10844); test: Inhibition of Clostridium botulinum toxin BoNT/B
T3 sequence (whole entry): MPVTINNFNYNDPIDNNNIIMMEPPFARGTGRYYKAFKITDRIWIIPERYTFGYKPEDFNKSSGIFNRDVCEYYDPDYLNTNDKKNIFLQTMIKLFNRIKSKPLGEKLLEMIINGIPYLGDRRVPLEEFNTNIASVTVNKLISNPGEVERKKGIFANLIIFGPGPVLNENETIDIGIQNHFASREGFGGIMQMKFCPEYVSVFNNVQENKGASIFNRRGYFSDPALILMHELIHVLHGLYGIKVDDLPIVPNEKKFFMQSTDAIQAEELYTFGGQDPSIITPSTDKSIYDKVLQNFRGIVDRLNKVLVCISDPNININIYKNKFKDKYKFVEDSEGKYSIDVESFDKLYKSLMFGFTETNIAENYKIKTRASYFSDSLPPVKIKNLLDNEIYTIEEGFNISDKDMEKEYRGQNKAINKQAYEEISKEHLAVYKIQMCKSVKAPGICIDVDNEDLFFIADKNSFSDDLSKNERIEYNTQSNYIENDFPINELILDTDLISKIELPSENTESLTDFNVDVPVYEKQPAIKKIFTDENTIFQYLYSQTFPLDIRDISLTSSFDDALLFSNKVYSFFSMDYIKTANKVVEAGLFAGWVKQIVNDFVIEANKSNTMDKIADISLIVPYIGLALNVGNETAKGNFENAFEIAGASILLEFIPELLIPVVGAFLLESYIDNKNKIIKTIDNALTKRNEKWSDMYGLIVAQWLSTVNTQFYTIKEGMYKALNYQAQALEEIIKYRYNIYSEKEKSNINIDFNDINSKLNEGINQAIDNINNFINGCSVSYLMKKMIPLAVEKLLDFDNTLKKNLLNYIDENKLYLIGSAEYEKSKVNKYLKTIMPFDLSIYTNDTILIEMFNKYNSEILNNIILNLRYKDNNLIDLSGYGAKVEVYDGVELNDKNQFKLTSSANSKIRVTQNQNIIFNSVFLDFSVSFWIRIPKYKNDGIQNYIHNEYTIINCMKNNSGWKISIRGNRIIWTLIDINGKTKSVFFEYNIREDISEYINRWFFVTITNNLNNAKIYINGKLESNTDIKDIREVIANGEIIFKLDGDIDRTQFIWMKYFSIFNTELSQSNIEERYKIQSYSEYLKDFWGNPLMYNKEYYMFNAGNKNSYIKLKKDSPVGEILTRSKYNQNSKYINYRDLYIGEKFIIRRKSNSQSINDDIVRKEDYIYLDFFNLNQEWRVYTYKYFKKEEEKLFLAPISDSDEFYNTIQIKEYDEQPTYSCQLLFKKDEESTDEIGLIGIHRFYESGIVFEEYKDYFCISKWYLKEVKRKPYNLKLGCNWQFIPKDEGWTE

[6] = target: T4, Interstitial collagenase (Homo sapiens) (UniProt P03956); test: Inhibition of human MMP1
T4 sequence (whole entry): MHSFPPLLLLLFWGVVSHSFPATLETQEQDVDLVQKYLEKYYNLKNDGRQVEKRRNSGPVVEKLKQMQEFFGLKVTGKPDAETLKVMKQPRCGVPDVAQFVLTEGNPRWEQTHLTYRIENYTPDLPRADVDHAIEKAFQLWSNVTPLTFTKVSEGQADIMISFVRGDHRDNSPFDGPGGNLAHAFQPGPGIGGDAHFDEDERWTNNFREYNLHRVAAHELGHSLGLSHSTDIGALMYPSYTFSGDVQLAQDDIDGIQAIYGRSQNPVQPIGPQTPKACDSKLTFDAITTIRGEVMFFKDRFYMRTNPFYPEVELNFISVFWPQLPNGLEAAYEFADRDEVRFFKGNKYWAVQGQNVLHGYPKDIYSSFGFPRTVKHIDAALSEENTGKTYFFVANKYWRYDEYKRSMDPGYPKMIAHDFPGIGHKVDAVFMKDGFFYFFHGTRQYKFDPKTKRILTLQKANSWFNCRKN

[7] = target: Matrix metalloproteinase-9 (Homo sapiens) (UniProt P14780); test: Inhibition of human MMP9
[8] = target: T1, Botulinum neurotoxin type A; test: Inhibition of Clostridium botulinum toxin BoNT/A light chain

T1 sequence (P0DPI0 2-448 limits assumed): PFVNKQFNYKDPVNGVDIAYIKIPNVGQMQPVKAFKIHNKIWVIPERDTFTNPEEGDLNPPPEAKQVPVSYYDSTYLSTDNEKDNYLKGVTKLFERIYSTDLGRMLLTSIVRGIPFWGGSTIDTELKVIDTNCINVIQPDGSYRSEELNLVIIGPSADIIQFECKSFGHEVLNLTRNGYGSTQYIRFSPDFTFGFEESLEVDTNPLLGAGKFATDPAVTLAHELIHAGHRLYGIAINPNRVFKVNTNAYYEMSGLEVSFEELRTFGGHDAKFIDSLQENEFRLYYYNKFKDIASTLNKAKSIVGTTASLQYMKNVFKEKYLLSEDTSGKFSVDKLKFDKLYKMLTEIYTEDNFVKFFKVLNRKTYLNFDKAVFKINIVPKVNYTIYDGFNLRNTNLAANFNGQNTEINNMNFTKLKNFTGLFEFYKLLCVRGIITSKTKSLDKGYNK
Matrix metalloproteinase-9 (Homo sapiens), sequence (P14780 whole entry): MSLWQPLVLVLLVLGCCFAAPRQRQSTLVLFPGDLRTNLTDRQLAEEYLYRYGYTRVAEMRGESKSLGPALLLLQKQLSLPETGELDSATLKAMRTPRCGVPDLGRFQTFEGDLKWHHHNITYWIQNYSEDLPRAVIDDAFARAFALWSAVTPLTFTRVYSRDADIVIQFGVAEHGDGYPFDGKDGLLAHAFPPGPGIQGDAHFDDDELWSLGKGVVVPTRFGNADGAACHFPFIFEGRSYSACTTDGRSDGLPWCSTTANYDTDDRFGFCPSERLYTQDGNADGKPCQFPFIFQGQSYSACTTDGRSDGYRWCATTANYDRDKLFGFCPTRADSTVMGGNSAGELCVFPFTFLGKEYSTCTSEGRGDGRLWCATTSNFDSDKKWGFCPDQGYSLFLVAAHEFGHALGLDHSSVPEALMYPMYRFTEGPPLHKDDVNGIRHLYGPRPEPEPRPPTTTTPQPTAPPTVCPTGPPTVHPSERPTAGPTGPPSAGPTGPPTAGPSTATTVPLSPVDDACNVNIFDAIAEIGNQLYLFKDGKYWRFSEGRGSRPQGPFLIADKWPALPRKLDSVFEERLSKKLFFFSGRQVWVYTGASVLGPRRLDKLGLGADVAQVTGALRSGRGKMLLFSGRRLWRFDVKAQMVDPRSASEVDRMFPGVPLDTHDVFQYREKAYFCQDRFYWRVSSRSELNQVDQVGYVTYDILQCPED
Botulinum neurotoxin type A (Clostridium botulinum), sequence (P0DPI0 2-448 limits assumed): as the sequence (P0DPI0 2-448 limits assumed) above

Row | SMILES | IC50 [1] [µM] | IC50 (Lethal factor) [µM] | IC50 [3] [µM] | also measured
1 | OC1CN=C(c2ccc(Oc3ccc(-c4cc5ccc(C6=NCC(O)CN6)cc5[nH]4)cc3)cc2)NC1 (configuration not stated) | 7.3 | > 100 | – | Ratio IC50 [2]: 10
2 | N#Cc1ccc(Oc2ccc(-c3cc4ccc(C5=NCCN5)cc4[nH]3)cc2)c(Cl)c1 | 30 | > 100 | – | –
3 | N#Cc1ccc(Oc2ccc(-c3cc4ccc(C#N)cc4[nH]3)cc2)cc1 | > 100 | – | – | –
4 | N=C(N)c1ccc(Oc2ccc(-c3cc4ccc(C(=N)N)cc4[nH]3)cc2)cc1 | 11 | 35 | 17 | inhibition [4]: 75%
5 | c1cc(C2=NCCCN2)ccc1Oc1ccc(-c2cc3ccc(C4=NCCCN4)cc3s2)cc1 | 54 | > 100 | – | –
6 | c1cc(C2=NCCN2)ccc1Oc1ccc(-c2cc3ccc(C4=NCCN4)cc3[nH]2)nc1 | 69 | 55 | > 100 | –
7 | c1cc(C2=NCCCN2)ccc1Oc1ccc(-c2cc3ccc(C4=NCCCN4)cc3[nH]2)nc1 | 67 | > 100 | > 100 | –
8 | N#Cc1ccc(Oc2ccc(-c3cc4ccc(C#N)cc4[nH]3)cc2)c(Cl)c1 | > 100 | – | – | –
9 | N#Cc1ccc(Oc2ccc(-c3cc4ccc(C#N)cc4[nH]3)nc2)cc1 | > 100 | > 100 | – | –
10 | CN(C)CC/N=C(\N)c1ccc(Oc2ccc(-c3cc4ccc(/C(N)=N/CCN(C)C)cc4[nH]3)cc2)cc1 | 2.5 | 28 | 4.4 | Ratio IC50 [2]: 10; inhibition [5]: inactive; inhibition [6]: inactive; inhibition [7]: inactive
11 | c1cc(-c2cc3ccc(C4=NCCN4)cc3[nH]2)ccc1C1=NCCN1 | 20 | 49 | – | inhibition [5]: inactive; inhibition [6]: inactive; inhibition [7]: inactive
12 | N#Cc1ccc(Oc2ccc(-c3cc4ccc(C(=N)N)cc4[nH]3)cc2)cc1 | > 25 | > 100 | – | –
13 | NCCCCCCCNCCCCCCCNC(=O)c1cc(CCC(=O)NO)c(CCC(O)(c2ccccc2)c2ccccc2)[nH]1 | – | – | – | IC50 [8]: < 1 µM; Ki [8]: 0.76 µM
14 | c1cc(-c2cc3ccc(C4=NCCCN4)cc3s2)ccc1C1=NCCCN1 | > 100 | – | – | –
15 | c1cc(C2=NCCCN2)ccc1Oc1ccc(-c2cc3ccc(C4=NCCCN4)cc3[nH]2)cc1 | 21 | > 100 | 43 | –
16 | c1cc(C2=NCCN2)ccc1Oc1ccc(-c2nc3ccc(C4=NCCN4)cc3[nH]2)cc1 | 24.5 | – | – | –
17 | Clc1ccc(Oc2ccc(-c3cc4ccc(C5=NCCN5)cc4[nH]3)cc2)c(Cl)c1 | > 25 | > 100 | 52 | –
18 | c1cc(-c2cc3ccc(C4=NCCN4)cc3s2)ccc1C1=NCCN1 | 43 | > 100 | – | –
19 | c1cc(C2=NCCN2)ccc1Oc1ccc(-c2cc3ccc(C4=NCCN4)cc3s2)cc1 | 7.1 | 18 | 25 | –
20 | c1cc(-c2cc3ccc(C4=NCCCN4)cc3[nH]2)ccc1C1=NCCCN1 | > 100 | > 100 | – | –
21 | c1cc(C2=NCCN2)ccc1Oc1ccc(-c2cc3ccc(C4=NCCN4)cc3[nH]2)cc1 | 12.5 | 43 | 9.4 | –
22 | CCOc1ccc(C(Nc2cccnc2)c2cc(Cl)c3cccnc3c2O)cc1 (configuration not stated) | – | – | – | IC50 [8]: 0.5 µM
23 | NC(=O)c1ccc(Oc2ccc(-c3cc4ccc(C(N)=O)cc4[nH]3)cc2)cc1 | > 100 | > 100 | – | –
24 | Clc1ccc2cc(-c3ccc(Oc4ccc(C5=NCCN5)cc4)cc3)[nH]c2c1 | > 100 | 51 | – | –
25 | c1cc(C2=NCCCN2)ccc1Oc1ccc(-c2nc3ccc(C4=NCCCN4)cc3[nH]2)cc1 | 28 | – | 41 | –
